From paper PMC3361572 (Chemistry & biology, 2012)

Columns and labels:
ABHD6 [1] = molecular target: T1, ABHD6 (Rattus norvegicus, UniProt Q5XI64); assay: competitive ABPP of brain from KML29-treated rats; assay type: in vivo; details: Wistar rats, 1–40 mg kg^−1 i.p., 4 h
T1 sequence (Q5XI64 1-337): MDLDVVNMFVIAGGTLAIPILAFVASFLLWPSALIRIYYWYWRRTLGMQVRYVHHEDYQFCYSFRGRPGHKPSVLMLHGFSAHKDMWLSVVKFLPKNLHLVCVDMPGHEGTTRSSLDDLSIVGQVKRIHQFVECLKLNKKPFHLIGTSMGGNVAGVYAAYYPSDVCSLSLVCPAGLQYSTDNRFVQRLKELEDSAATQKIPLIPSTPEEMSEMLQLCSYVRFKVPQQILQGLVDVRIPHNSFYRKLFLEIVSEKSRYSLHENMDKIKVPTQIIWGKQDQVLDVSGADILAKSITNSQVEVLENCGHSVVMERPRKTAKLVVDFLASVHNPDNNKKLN
In short: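 Wistar rats were injected i.p. with the test compound (1–40 mg kg−1) or vehicle. Vehicle was saline:emulphor:ethanol 18:1:1, with prolonged sonication and mild heating to dissolve. Rats were killed at 4 h. Brain, liver, lung and spleen proteomes were labelled with FP-Rh, separated by SDS-PAGE and scanned for in-gel fluorescence. Inhibition was scored as reduced probe labelling. n = 3 rats/group.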

[2] = system: carboxylesterase (CES) enzymes; assay: gel-based ABPP of liver, lung and spleen from inhibitor-treated mice; assay type: in vivo, mouse
[3] = system: other rat brain serine hydrolases; assay: competitive ABPP, rat brain proteome, other serine hydrolases; assay type: biochemical
In short: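 Rat brain proteome was preincubated with test compound, then labelled with the serine hydrolase-directed probe FP-rhodamine. Proteins were separated by SDS-PAGE and scanned by in-gel fluorescence. Inhibition of individual serine hydrolases was scored as reduced probe labelling.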

FAAH = molecular target: T2, FAAH (Mus musculus, UniProt O08914); assay: AEA substrate assay in mouse brain proteomes; assay type: biochemical
T2 sequence (O08914 1-579): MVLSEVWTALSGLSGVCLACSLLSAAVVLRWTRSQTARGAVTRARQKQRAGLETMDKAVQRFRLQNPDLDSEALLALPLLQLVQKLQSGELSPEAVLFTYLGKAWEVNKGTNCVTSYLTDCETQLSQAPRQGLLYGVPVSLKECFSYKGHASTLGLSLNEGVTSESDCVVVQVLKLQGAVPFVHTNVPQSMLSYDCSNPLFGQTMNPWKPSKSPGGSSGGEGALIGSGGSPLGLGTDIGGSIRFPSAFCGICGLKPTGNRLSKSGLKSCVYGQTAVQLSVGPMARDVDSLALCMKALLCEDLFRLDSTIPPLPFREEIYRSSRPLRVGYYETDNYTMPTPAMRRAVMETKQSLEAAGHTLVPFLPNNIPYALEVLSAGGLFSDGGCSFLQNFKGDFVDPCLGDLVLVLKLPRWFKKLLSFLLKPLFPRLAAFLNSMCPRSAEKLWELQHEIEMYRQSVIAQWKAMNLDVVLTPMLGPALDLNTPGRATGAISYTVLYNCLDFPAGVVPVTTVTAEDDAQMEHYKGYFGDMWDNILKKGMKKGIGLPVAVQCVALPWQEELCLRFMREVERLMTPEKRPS
In short: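 Mouse brain proteome was treated with test compound. FAAH activity was read as hydrolysis of AEA substrate. Data are means ± SEM of three independent experiments.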

MAGL [4] = molecular target: T3, MAGL (Mus musculus, UniProt O35678); assay: competitive ABPP of brain from inhibitor-treated mice; assay type: in vivo; details: for blockade of MAGL activity in brain: C57Bl/6 mice, 4 h
T3 sequence (O35678 1-303): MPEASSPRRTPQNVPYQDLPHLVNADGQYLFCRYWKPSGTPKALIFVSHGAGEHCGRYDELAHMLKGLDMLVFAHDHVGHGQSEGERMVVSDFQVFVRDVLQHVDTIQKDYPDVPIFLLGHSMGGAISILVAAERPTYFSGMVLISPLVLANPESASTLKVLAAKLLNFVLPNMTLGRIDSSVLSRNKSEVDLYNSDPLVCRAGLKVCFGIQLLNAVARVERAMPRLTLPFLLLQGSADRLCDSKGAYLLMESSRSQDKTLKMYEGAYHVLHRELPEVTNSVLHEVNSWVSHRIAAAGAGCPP

ABHD6 [5] = molecular target: T4, ABHD6 (Mus musculus, UniProt Q8R2Y0); assay: competitive ABPP, mouse brain membrane proteome; assay type: biochemical; details: mouse brain serine hydrolase activities, full ABPP gel
T4 sequence (Q8R2Y0 1-336): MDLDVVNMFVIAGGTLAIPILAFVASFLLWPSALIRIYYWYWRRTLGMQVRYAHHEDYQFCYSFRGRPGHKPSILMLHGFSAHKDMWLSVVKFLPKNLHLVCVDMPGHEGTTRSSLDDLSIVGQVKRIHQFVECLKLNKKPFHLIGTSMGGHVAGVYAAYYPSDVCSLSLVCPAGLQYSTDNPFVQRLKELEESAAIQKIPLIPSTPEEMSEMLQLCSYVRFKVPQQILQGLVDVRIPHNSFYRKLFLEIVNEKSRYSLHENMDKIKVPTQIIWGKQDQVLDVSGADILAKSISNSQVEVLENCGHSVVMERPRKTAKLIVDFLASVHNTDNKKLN
In short: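 Brain (mouse or rat) or mouse lung proteomes were preincubated with the test compound, then treated with the serine hydrolase probe FP-Rh. Samples were separated by SDS-PAGE and read by in-gel fluorescence scanning. Inhibition was taken as reduced FP-Rh labelling of MAGL, ABHD6, FAAH or CES bands, and IC50 values were calculated from quantified gel bands. Three independent experiments.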

MAGL [6] = molecular target: T3, MAGL; assay: competitive ABPP, mouse brain membrane proteome; assay type: biochemical

O=C(OC(C(F)(F)F)C(F)(F)F)N1CCC(C(O)(c2ccc3c(c2)OCO3)c2ccc3c(c2)OCO3)CC1 [KML29]
cross-reactivity with brain ABHD6 (ABHD6 [1]): without any detectable cross-reactivity
CES inhibition in peripheral tissues, chronic dosing ([2]; 40 mg kg^−1 p.o., six days): minimal cross-reactivity with CES enzymes
doses at which CES cross-reactivity (single ~70 kDa enzyme) was detected ([2]; p.o., 4 h, peripheral tissues): 20 to 40 mg/kg
additional off-target reactivity with other rat brain serine hydrolases [3]: did not detect any additional off-target reactivity
effect on AEA hydrolysis (FAAH): did not affect AEA hydrolysis at any concentration tested
blockade of MAGL activity in brain (MAGL [4]; 5 mg kg^−1 p.o.): partial inhibition
blockade of MAGL activity in brain (MAGL [4]; 20 mg kg^−1 p.o.): maximal inhibition
time until which brain MAGL inhibition was sustained (MAGL [4]; mice, single oral dose 20 mg kg^−1): 12 to 24 h
time post-administration of maximal inhibition of brain MAGL (MAGL [4]; mice, single oral dose 20 mg kg^−1, earliest time point tested): ≤ 1 h
concentrations with inhibition of ABHD6 (ABHD6 [5]): > 1 µM
selectivity for MAGL relative to ABHD6 (MAGL [6]; mouse brain proteome, competitive ABPP): greater than 100 fold
inhibitor concentrations with selective inhibition of MAGL (MAGL [6]; mouse brain serine hydrolase activities, full ABPP gel): ≤ 1 µM
